Compound activity as filed in PubChem.
Mcl1-Noxa inh = Mcl-1/Noxa interaction inhibition. Q07820. TR-FRET Mcl-1/Noxa peptide binding, 2 h. inhibition, % at 21.7 µM. 220,000 tested, 1.5% active. AID 1022;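 active = compounds that cut the protein-peptide binding signal by more than 50% relative to plate controls in a single-dose test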;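 note: His-tagged Mcl-1 with rhodamine Noxa BH3 peptide and terbium anti-His antibody; 0% = Mcl-1 plus Noxa peptide wells and 100% = peptide-only wells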
Target sequence (Q07820 whole entry, looked up): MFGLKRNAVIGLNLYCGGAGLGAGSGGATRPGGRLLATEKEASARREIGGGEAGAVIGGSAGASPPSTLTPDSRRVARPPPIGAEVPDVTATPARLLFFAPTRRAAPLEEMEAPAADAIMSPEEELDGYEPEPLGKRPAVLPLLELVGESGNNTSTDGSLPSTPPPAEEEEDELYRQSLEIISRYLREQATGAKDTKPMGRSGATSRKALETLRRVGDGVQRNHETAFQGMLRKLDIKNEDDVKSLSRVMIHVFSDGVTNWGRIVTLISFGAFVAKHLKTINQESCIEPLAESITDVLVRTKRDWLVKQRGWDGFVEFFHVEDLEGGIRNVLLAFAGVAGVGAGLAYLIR
Biofilm kill mix = mixture kills Candida albicans biofilm cells. AID 1242. inhibition, % at 7.6 µM. C. albicans biofilm persisters + clotrimazole, fluorescence viability; primary screen in compound mixtures of four per well. 120,000 tested, 0.02% active;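 active = inhibition above 30.3% in the primary screen of four-compound pools, then above 30% when the compound was retested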;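 note: compounds exposed to preformed 24 h biofilms for 48 h; 0% = untreated biofilm control and 100% = clotrimazole plus chlorhexidine kill blank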
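Test system: C. albicans CAF4-2 wild-type biofilms; buffer or medium: RPMI/MOPS medium, pH 7.0; schedule: 24 h biofilm formation, then 48 h compound exposure, 37 °C; detection: Alamar Blue fluorescence; measure: percent inhibition of biofilm viability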
Mcl-1 Bim block = human Bim-Mcl-1 interaction inhibition. Q07820. Bead-based flow cytometry, Bim peptide-Mcl-1 binding. inhibition, % at 10 µM. 190,000 tested, 0.1% active; in the data active = inhibition above about 40%;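 note: 0% = no compound tracer wells and 100% = peptide blocker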
Arbovirus inh = blocks arbovirus infection; arbovirus infection cell-based antiviral screen; inhibition, % at 10 µM; 200,000 tested, 0.37% active; in the data active = inhibition above about 30%
m-calpain inh = blocks pig calpain II enzyme activity. 220,000 tested, 0.37% active. inhibition, % at 16 µM. purified calpain II, fluorogenic peptide substrate, 30 min. AID 1236;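 active = inhibition above about 50%, limit read from the data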
Mcl1-Bid inh = disrupts binding of human Mcl-1 to Bid peptide. Q07820. TR-FRET Mcl-1/Bid-Dy647 peptide binding, 1536-well. inhibition, % at 21.7 µM. 220,000 tested, 0.97% active. AID 1021;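 active = compounds that cut the binding signal by more than half at the single screening dose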;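 note: His-tagged Mcl-1 with europium anti-His antibody binding Bid BH3 peptide; 0% = Mcl-1 plus peptide wells and 100% = peptide-only wells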
* = called active by the depositor; i = inactive; . = no result shown. Rows were chosen to be rich in hits. Some 2.8% of all compounds tested hit in one or more screens of this group.

SMILES	Mcl1-Noxa inh	Biofilm kill mix	Mcl-1 Bim block	Arbovirus inh	m-calpain inh	Mcl1-Bid inh
CCC(=NCCCn1ccnc1)c1c(O)n(-c2ccc(OC)cc2)c(=O)[nH]c1=O	-19	16	.	.	-17	0
O=C(CNC1CCCCC1)N1CCC2(CC1)OCCO2	2	.	3	8	-9	33
O=C(Nc1cccc(C(F)(F)F)c1)c1cccn(Cc2ccc3c(c2)OC(F)(F)O3)c1=O	6	.	-3	-15	52*	-10
C=CCNC(=O)c1c(N)n(Cc2ccco2)c2nc3ccccc3nc12	57*	.	-1	13	i	-10
Cc1cccc(NC(=O)C(C)N2CC=C(c3ccccc3)CC2)c1 (configuration not stated)	7	16	1	23	33	-24
O=C(COc1ccccc1)c1cn(Cc2ccccc2)c2ccccc12	-25	20	-8	-5	7	6
CCOc1cccc(=NC2CCCCC2)c2c(C)n(C)c(C)c12	-11	15	.	.	-24	-66
CCCCN1C(=O)/C(=C/C=C/c2ccco2)C(=O)NC1=S	96*	27	-1	-10	-18	76*
COCc1cc(OC(=O)N(C)C)nc(-c2ccccc2)n1	-20	10	.	.	-7	-12
O=C(O)CCn1cc(C=C2C(=O)NC(=O)NC2=O)c(-c2ccc(Br)cc2)n1	45	11	-1	5	10	-60
CCN(CC)P(=O)(c1n(CC)cc[n+]1CC)N(CC)CC	18	6	0	0	0	-21
Nc1c(C(=O)NCCN2CCOCC2)c2nc3ccccc3nc2n1Cc1ccco1	76*	.	3	10	i	-9
CCN(CC)C(=O)c1ccc2c(c1)C1C(Cl)C(Sc3ccccc3[N+](=O)[O-])CC1C(C(=O)O)N2 (configuration not stated)	63*	6	.	.	13	-1
CC1CCCC(C)N1/N=C/c1c[nH]c2ccc(Br)cc12 (configuration not stated)	37	20	-10	-34	18	-23
Cc1cccc(N2C(=O)NC(=O)/C(=C\c3ccc4c(c3)CCCN4Cc3ccccc3)C2=O)c1	32	12	2	15	-34	-23
Cc1ccc2c(c1Cl)NC(C(=O)O)C1CC(Sc3ccccc3[N+](=O)[O-])C(Cl)C21 (configuration not stated)	97*	15	.	.	-16	-37
O=P(Nc1cccc(Cl)c1)(Oc1ccccc1)Oc1ccccc1	6	7	1	-24	60*	18
O=C(O)CCn1cc(C=C2C(=O)NC(=S)NC2=O)c(-c2cccc(Cl)c2)n1	97*	26	1	6	-42	14
CC(C)(C)n1cc(C(=O)c2ccccc2)cc1-c1ccccc1	3	13	.	.	11	-4
COc1ccc(C2=CC(c3ccc(OC)c(OC)c3)c3c(c4ccccc4oc3=O)O2)cc1OC (configuration not stated)	-24	25	.	.	-37	-28
CC(C)CCCn1c(O)c(/C=C2/C=CC=N2)c(=O)[nH]c1=O	13	16	0	-8	30	-17
COc1ccc(CCNC(=O)c2c(N)n(CCN3CCOCC3)c3nc4ccccc4nc23)cc1	22	.	-3	-29	-233	10
O=Cc1c(C(=O)O)n(Cc2ccc(Cl)cc2)c2ccccc12	65*	3	-11	-2	-50	-16
Cn1cnnc1Sc1cc(N2CCNCC2)ccc1[N+](=O)[O-]	4	23	.	.	2	-5
Cc1cccc(N/N=C(\C(N)=O)C2=NC(C)(C)Cc3ccccc32)c1	11	4	1	-29	17	-15
SMILES	Mcl1-Noxa inh	Biofilm kill mix	Mcl-1 Bim block	Arbovirus inh	m-calpain inh	Mcl1-Bid inh
CCN1CCN(c2cc(N3CCCC3)c(F)cc2[N+](=O)[O-])CC1	65*	22	-3	-9	24	-20
Nc1c(C(=O)NCCc2ccccc2)c2nc3ccccc3nc2n1CCN1CCOCC1	15	.	1	-32	-329	77*
CCC(C)N1C(=O)/C(=C/c2ccc3c(c2)CCN3CCCCl)C(=O)NC1=S (configuration not stated)	101*	16	-4	-11	-63	39
O=C(C1CCC(=O)N1C1CCCCC1)N1CCC2(CC1)OCCO2 (configuration not stated)	7	.	-4	2	59*	-10
O=C1CCN(C(=O)C(Cl)Cl)N1	3	9	-2	0	-14	-25
O=C(Nc1ccc(C(F)(F)F)cc1)c1cccn(Cc2ccc3c(c2)OC(F)(F)O3)c1=O	-1	.	1	10	18	-2
